Measured values published in ChEMBL document CHEMBL1143146, “Multicomponent reactions in fungicide research: the discovery of mandipropamid” (2008).
Values after ≈ are worked out from the molar mass of the structure shown.

Experiments:
Plasmopara viticola = assay: Antifungal activity against Plasmopara viticola in grape downy mildew after 6 days; format: functional; conditions: 144 h
Outline: (§1)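 Greenhouse trials on whole plants. Disease incidence read after incubation at 20 °C and 95% relative humidity: 4 days on tomato, 6 days on grape. Potency is given as EC80, the concentration in mg L-1 (ppm) giving 80% activity.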

Phytophthora infestans = assay: Antifungal activity against Phytophthora infestans in tomato late blight after 4 days; format: functional; conditions: 96 h; outline: as §1

SMILES | EC80 (Plasmopara viticola) [µg/mL] | EC80 (Phytophthora infestans) [µg/mL]
C#CCOc1ccc(CCNC(=O)C(NS(=O)(=O)N(C)C)c2ccc(SC)cc2)cc1OC (stereo not given) | 16.2 (≈ 33 µM) | 34.9 (≈ 71 µM)
C#CCOc1ccc(CCNC(=O)C(OCC#C)c2ccc(Br)cc2F)cc1OC (stereo not given) | 1.8 (≈ 3.79 µM) | 5.3 (≈ 11.2 µM)
C#CCOc1ccc(CCNC(=O)C(NS(=O)(=O)N(C)C)c2ccc(Cl)c(Cl)c2)cc1OC (stereo not given) | 51.5 (≈ 100 µM) | 19.2 (≈ 37.3 µM)
C#CCOc1ccc(CCNC(=O)C(OCC#C)c2ccc(COC)cc2)cc1OC (stereo not given) | 13.8 (≈ 32.7 µM) | 2.6 (≈ 6.17 µM)
C#CCOc1ccc(CCNC(=O)C(OCC#C)c2ccc(C=C)cc2)cc1OC (stereo not given) | 2 (≈ 4.96 µM) | 3.3 (≈ 8.18 µM)
C#CCOc1ccc(CCNC(=O)C(OCC#C)c2ccc(CCC)cc2)cc1OC (stereo not given) | 1.7 (≈ 4.05 µM) | 4.4 (≈ 10.5 µM)
C#CCOc1ccc(CCNC(=O)C(NS(=O)(=O)N(C)C)c2ccc(OC)cc2)cc1OC (stereo not given) | 34.9 (≈ 73.4 µM) | 8 (≈ 16.8 µM)
C#CCOc1ccc(CCNC(=O)C(OCC#C)c2ccc(Br)cc2)cc1OC (stereo not given) | 2.6 (≈ 5.7 µM) | 3.4 (≈ 7.45 µM)
C#CCOc1ccc(CCNC(=O)C(COc2ccc(C)cc2)OCC#C)cc1OC (stereo not given) | 1.8 (≈ 4.27 µM) | 0.1 (≈ 0.237 µM)
C#CCOc1ccc(CCNC(=O)C(NS(=O)(=O)N(C)C)c2ccc(C(F)(F)F)cc2)cc1OC (stereo not given) | 5.8 (≈ 11.3 µM) | 3.4 (≈ 6.62 µM)
C#CCOc1ccc(CCNC(=O)C(OCC#C)c2ccc3c(c2)Cc2ccccc2-3)cc1OC (stereo not given) | 19.3 (≈ 41.5 µM) | 4.8 (≈ 10.3 µM)
C#CCOc1ccc(CCNC(=O)C(NS(=O)(=O)N(C)C)c2ccc(F)c(Cl)c2)cc1OC (stereo not given) | 59.8 (≈ 120 µM) | 186 (≈ 374 µM)
C#CCOc1ccc(CCNC(=O)C(NS(=O)(=O)N(C)C)c2ccc(OCC)cc2)cc1OC (stereo not given) | 35 (≈ 71.5 µM) | 24.7 (≈ 50.4 µM)
C#CCOc1ccc(CCNC(=O)C(OCC#C)c2ccc(F)cc2)cc1OC (stereo not given) | 3.4 (≈ 8.6 µM) | 1.8 (≈ 4.55 µM)
C#CCOc1ccc(CCNC(=O)C(NS(=O)(=O)N(C)C)c2ccc(Br)cc2)cc1OC (stereo not given) | 39.4 (≈ 75.1 µM) | 7.8 (≈ 14.9 µM)
C#CCOc1ccc(CCNC(=O)C(OCC#C)c2cccs2)cc1OC (stereo not given) | 1.4 (≈ 3.65 µM) | 2.1 (≈ 5.48 µM)
C#CCOc1ccc(CCNC(=O)C(OCC#C)c2ccc(Cl)cc2)cc1OC (stereo not given) [MANDIPROPAMID] | 1.2 (≈ 2.91 µM) | 0.1 (≈ 0.243 µM)
C#CCOc1ccc(CCNC(=O)C(CC2=C(C)CCCC2(C)C)OCC#C)cc1OC (stereo not given) | 124 (≈ 283 µM) | 51.4 (≈ 117 µM)
C#CCOc1ccc(CCNC(=O)C(NS(=O)(=O)N(C)C)c2cccc(C)c2)cc1OC (stereo not given) | 116 (≈ 253 µM) | 150 (≈ 326 µM)
C#CCOc1ccc(CCNC(=O)C(OCC#C)c2ccc(C)c(Cl)c2)cc1OC (stereo not given) | 1.5 (≈ 3.52 µM) | 2.4 (≈ 5.63 µM)

SMILES | EC80 (Plasmopara viticola) [µg/mL] | EC80 (Phytophthora infestans) [µg/mL]
C#CCOc1ccc(CCNC(=O)C(OCC#C)c2ccc(SC)cc2)cc1OC (stereo not given) | 5.3 (≈ 12.5 µM) | 7.6 (≈ 17.9 µM)
C#CCOc1ccc(CCNC(=O)C(OCC#C)c2cc(C)cc(C)c2)cc1OC (stereo not given) | 56.4 (≈ 139 µM) | 41.9 (≈ 103 µM)
C#CCOc1ccc(CCNC(=O)C(OCC#C)c2ccc(C(C)C)cc2)cc1OC (stereo not given) | 2.8 (≈ 6.67 µM) | 6.1 (≈ 14.5 µM)
C#CCOc1ccc(CCNC(=O)C(NS(=O)(=O)N(C)C)c2ccc(CC)cc2)cc1OC (stereo not given) | 5.1 (≈ 10.8 µM) | 2.6 (≈ 5.49 µM)
C#CCOc1ccc(CCNC(=O)C(NS(=O)(=O)N(C)C)c2ccc(F)cc2)cc1OC (stereo not given) | 78.3 (≈ 169 µM) | 45.7 (≈ 98.6 µM)
C#CCOc1ccc(CCNC(=O)C(NS(=O)(=O)N(C)C)c2ccc(F)c(F)c2)cc1OC (stereo not given) | 46.3 (≈ 96.2 µM) | 110 (≈ 228 µM)
C#CCOc1ccc(CCNC(=O)C(OCC#C)c2cccnc2)cc1OC (stereo not given) | > 200 | 186 (≈ 492 µM)
C#CCOc1ccc(CCNC(=O)C(OCC#C)c2ccc(CCCC)cc2)cc1OC (stereo not given) | 10.4 (≈ 24 µM) | 25.9 (≈ 59.7 µM)
C#CCOc1ccc(CCNC(=O)C(OCC#C)c2cccc(Br)c2)cc1OC (stereo not given) | 4.9 (≈ 10.7 µM) | 4.9 (≈ 10.7 µM)
C#CCOc1ccc(CCNC(=O)C(OCC#C)c2ccccc2)cc1OC (stereo not given) | 1.3 (≈ 3.44 µM) | 0.5 (≈ 1.32 µM)
C#CCOc1ccc(CCNC(=O)C(OCC#C)c2cc(F)c(F)c(F)c2)cc1OC (stereo not given) | 19.7 (≈ 45.7 µM) | 26.2 (≈ 60.7 µM)
C#CCOc1ccc(CCNC(=O)C(NS(=O)(=O)N(C)C)c2ccc(Cl)cc2)cc1OC (stereo not given) | 13.8 (≈ 28.8 µM) | 10.6 (≈ 22.1 µM)
C#CCOc1ccc(CCNC(=O)C(COCc2ccccc2)OCC#C)cc1OC (stereo not given) | 20.4 (≈ 48.4 µM) | 0.3 (≈ 0.712 µM)
C#CCOc1ccc(CCNC(=O)C(OCC#C)c2cccc(C)c2)cc1OC (stereo not given) | 1.7 (≈ 4.34 µM) | 6.4 (≈ 16.3 µM)
C#CCOc1ccc(CCNC(=O)C(OCC#C)c2ccc(C)c(C)c2)cc1OC (stereo not given) | 1.6 (≈ 3.95 µM) | 3.2 (≈ 7.89 µM)
C#CCOc1ccc(CCNC(=O)C(OCC#C)c2cccc(Cl)c2Cl)cc1OC (stereo not given) | 25.5 (≈ 57.1 µM) | 168 (≈ 377 µM)
C#CCOc1ccc(CCNC(=O)C(OCC#C)c2ccc(CC)cc2)cc1OC (stereo not given) | 3.1 (≈ 7.64 µM) | 7.5 (≈ 18.5 µM)
C#CCOc1ccc(CCNC(=O)C(OCC#C)c2ccc(F)cc2F)cc1OC (stereo not given) | 5 (≈ 12.1 µM) | 4.6 (≈ 11.1 µM)
C#CCOc1ccc(CCNC(=O)C(OCC#C)c2ccc(C)cc2)cc1OC (stereo not given) | 5.2 (≈ 13.3 µM) | 9.7 (≈ 24.8 µM)
C#CCOc1ccc(CCNC(=O)C(OCC#C)c2ccc(OC)cc2)cc1OC (stereo not given) | 1.6 (≈ 3.93 µM) | 2.3 (≈ 5.64 µM)

SMILES | EC80 (Plasmopara viticola) [µg/mL] | EC80 (Phytophthora infestans) [µg/mL]
C#CCOc1ccc(CCNC(=O)C(OCC#C)c2ccccc2Cl)cc1OC (stereo not given) | > 200 | 81.1 (≈ 197 µM)
C#CCOc1ccc(CCNC(=O)C(NS(=O)(=O)N(C)C)c2ccc(C(C)(C)C)cc2)cc1OC (stereo not given) | 20.2 (≈ 40.3 µM) | 143 (≈ 285 µM)
C#CCOc1ccc(CCNC(=O)C(NS(=O)(=O)N(C)C)c2ccc(C)c(C)c2)cc1OC (stereo not given) | 28.7 (≈ 60.6 µM) | 12.2 (≈ 25.8 µM)
C#CCOc1ccc(CCNC(=O)C(NS(=O)(=O)N(C)C)c2ccccc2)cc1OC (stereo not given) | 28.5 (≈ 64 µM) | 81.2 (≈ 182 µM)
C#CCOc1ccc(CCNC(=O)C(OCC#C)c2cccc(C(F)(F)F)c2)cc1OC (stereo not given) | 3.8 (≈ 8.53 µM) | 5 (≈ 11.2 µM)
C#CCOc1ccc(CCNC(=O)C(OCC#C)c2cccc(F)c2)cc1OC (stereo not given) | 1.8 (≈ 4.55 µM) | 10.2 (≈ 25.8 µM)
C#CCOc1ccc(CCNC(=O)C(NS(=O)(=O)N(C)C)c2ccccc2C)cc1OC (stereo not given) | > 200 | > 200
C#CCOc1ccc(CCNC(=O)C(NS(=O)(=O)N(C)C)c2ccc(OC(F)(F)F)cc2)cc1OC (stereo not given) | 46.4 (≈ 87.6 µM) | 18.8 (≈ 35.5 µM)
C#CCOc1ccc(CCNC(=O)C(OCC#C)c2cccc(OC)c2)cc1OC (stereo not given) | 1.7 (≈ 4.17 µM) | 46.2 (≈ 113 µM)
C#CCOc1ccc(CCNC(=O)C(OCC#C)c2ccc(C(F)(F)F)cc2)cc1OC (stereo not given) | 11.6 (≈ 26 µM) | 8 (≈ 18 µM)
C#CCOc1ccc(CCNC(=O)C(NS(=O)(=O)N(C)C)c2ccc(C)cc2)cc1OC (stereo not given) | 3.2 (≈ 6.96 µM) | 2.5 (≈ 5.44 µM)
C#CCOc1ccc(CCNC(=O)C(OCC#C)c2cccc(Cl)c2)cc1OC (stereo not given) | 2.4 (≈ 5.83 µM) | 3.7 (≈ 8.98 µM)
C#CCOc1ccc(CCNC(=O)C(COc2ccc(Cl)cc2)OCC#C)cc1OC (stereo not given) | 0.6 (≈ 1.36 µM) | 0.02 (≈ 0.0453 µM)
C#CCOc1ccc(CCNC(=O)C(OCC#C)C2CCCCC2)cc1OC (stereo not given) | 5.3 (≈ 13.8 µM) | 47.6 (≈ 124 µM)
C#CCOc1ccc(CCNC(=O)C(OCC#C)c2ccc(Cl)c(Cl)c2)cc1OC (stereo not given) | 3.4 (≈ 7.62 µM) | 4.8 (≈ 10.8 µM)
C#CCOc1ccc(CCNC(=O)C(NS(=O)(=O)N(C)C)c2ccc(C(C)C)cc2)cc1OC (stereo not given) | 14.6 (≈ 29.9 µM) | 26.2 (≈ 53.7 µM)
C#CCOc1ccc(CCNC(=O)C(Cc2ccc(Cl)cc2)OCC#C)cc1OC (stereo not given) | 18.6 (≈ 43.7 µM) | 26.3 (≈ 61.7 µM)
C#CCOc1ccc(CCNC(=O)C(NS(=O)(=O)N(C)C)c2ccc(CCC)cc2)cc1OC (stereo not given) | 16.7 (≈ 34.2 µM) | 3.1 (≈ 6.36 µM)
C#CCOc1ccc(CCNC(=O)C(OCC#C)c2ccc3c(c2)OCCO3)cc1OC (stereo not given) | 2.2 (≈ 5.05 µM) | 16.7 (≈ 38.3 µM)
C#CCOc1ccc(CCNC(=O)C(OCC#C)c2cc(Cl)cc(Cl)c2Cl)cc1OC (stereo not given) | 44.2 (≈ 91.9 µM) | > 200
